Experimental data from ChEMBL document CHEMBL1125163, “Evolution of a series of peptidoleukotriene antagonists: synthesis and structure-activity relationships of 1,6-disubstituted indoles and indazoles” (J Med Chem, 1990).

Assays:
[1] = species on record: Cavia porcellus; test: Percent inhibition of the LTE4- induced contraction of guinea pig tracheal spirals at the concentration of 0.5 uM; assay type: functional; conditions: Trachea
How it was run: (§1)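 Guinea pig trachea cut into spiral strips, each trachea split into paired sections. Tissue bath at 37 °C in modified Krebs buffer gassed with 95% O2/5% CO2, 2 g resting tension, 60 min stabilization. After reproducible responses to 10 nM LTE4, compound was added for 10 min, then LTE4 challenge repeated. Percent inhibition is the 2nd vs 3rd response, adjusted by subtracting the vehicle-treated paired section. Paired t test, p < 0.05.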

[2] = species on record: Cavia porcellus; test: Percent inhibition of the LTE4- induced contraction of guinea pig tracheal spirals at the concentration of 0.1 uM; assay type: functional; conditions: Trachea; how it was run: as §1
[3] = system: Cavia porcellus; test: Percent protection was determined from the time delay to the onset of dyspnea compared to that of control guinea pig at a concentration of 100 uM/kg; assay type: functional
How it was run: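 Conscious guinea pigs were pretreated ip with indomethacin (10 mg/kg) and propranolol (5 mg/kg). Compound was given orally in poly(ethylene glycol) 60 min before challenge with aerosolized 60 µM LTD4 for up to 5 min. End point was labored abdominal breathing, scored blind. % protection = (drug time − mean control time)/(max aerosol time − mean control time) × 100, with at least two vehicle animals per run.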

[4] = species on record: Cavia porcellus; test: Percent inhibition of the LTE4- induced contraction of guinea pig tracheal spirals at concentration of 5 uM; assay type: functional; conditions: Trachea; how it was run: as §1
[5] = pKB value of the compound
How it was run: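 Guinea pig tracheal strips at 37 °C in Krebs buffer. Cumulative LTE4 concentration-response curves were built in log increments, with responses expressed as % of the maximum to 30 µM carbachol. Antagonist was incubated 30 min before the curve, with vehicle on paired controls. EC50 came from linear regression. KB = [antagonist]/(dose ratio − 1) by the Furchgott method. One curve per tissue.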

[6] = Selectivity ratio of the compound; assay type: functional

Which inhibition at 0.5 µM [1] does the source give for CCCCOC(=O)Nc1ccc2ccn(Cc3ccc(C(=O)O)cc3OC)c2c1 here?
Its inhibition at 0.5 µM is 54%.

With COc1cc(C(=O)O)ccc1Cn1ccc2ccc(NC(=O)OC3CCCC3)cc21 as the compound, how does the inhibition at 0.1 µM [2] read?
Its inhibition at 0.1 µM is 61%.

What about the Protection [3] of the same compound?
Its Protection is 23%.

Which inhibition at 5 µM [4] does the source give for CCCCCC(=O)Nc1ccc2ccn(Cc3ccc(C(=O)O)cc3OC)c2c1 here?
Its inhibition at 5 µM is 70%.

What about the pKB [5] of the same compound?
Its pKB is 6.

And the Selectivity ratio [6]?
The Selectivity ratio was 100.
